Here are results for 17 compounds from ChEMBL document CHEMBL1136324, “The total synthesis of an aurone isolated from Uvaria hamiltonii: aurones and flavones as anticancer agents” (Bioorg Med Chem Lett, 2003).

As a reminder, the IC50 is the concentration that inhibits the measured activity by half. A lower IC50 goes with greater potency in that assay.

The subject of assay [1] is K562. Put plainly: Inhibitory activity against K562 human chronic myelogenous leukemia cell line using MTT assay after 5 days incubation of the compound. Type of assay: functional, cell-based. As to conditions: K562, 120 h. In a few lines:
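K562 cells exposed to drug for 5 days at 37 °C; growth read by MTT assay. IC50 taken as concentration giving 50% inhibition of cell growth.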
(Tetrazolium dyes change colour on reduction, which living cells bring about.)

The next assay addresses Tubulin alpha chain (Sus scrofa, UniProt P02550). As to the kind of experiment: Concentration that cause a 50% inhibition in tubulin assembly as measured by an increase in turbidity using microtubule assembly assay.
The target in a further assay is Tubulin (Sus scrofa, UniProt P02554+P02550). Put plainly: Ability to inhibit the binding of [3H]colchicine to porcine tubulin. Format: protein assay.
The test system of assay [2] is K562. Put plainly: Effect on G2/M phase of the cell cycle by flow cytometry. Type of assay: functional, Homo sapiens. In a few lines: (§1)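 Cell-cycle phase distribution measured by flow cytometry in drug-treated cells, compared with untreated control.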
In general terms: In flow cytometry, cells or beads pass a laser one at a time.

Assay [3] has as its system K562. Put plainly: Effect on S phase of the cell cycle by flow cytometry. Type of assay: functional, Homo sapiens. The gist of the method: as §1
Assay [4] has as its system K562. Put plainly: Effect on G0-G1 phase of the cell cycle by flow cytometry. Format: functional, Homo sapiens. The gist of the method:
as §1

Tubulin alpha chain, sequence (P02550 whole entry, looked up): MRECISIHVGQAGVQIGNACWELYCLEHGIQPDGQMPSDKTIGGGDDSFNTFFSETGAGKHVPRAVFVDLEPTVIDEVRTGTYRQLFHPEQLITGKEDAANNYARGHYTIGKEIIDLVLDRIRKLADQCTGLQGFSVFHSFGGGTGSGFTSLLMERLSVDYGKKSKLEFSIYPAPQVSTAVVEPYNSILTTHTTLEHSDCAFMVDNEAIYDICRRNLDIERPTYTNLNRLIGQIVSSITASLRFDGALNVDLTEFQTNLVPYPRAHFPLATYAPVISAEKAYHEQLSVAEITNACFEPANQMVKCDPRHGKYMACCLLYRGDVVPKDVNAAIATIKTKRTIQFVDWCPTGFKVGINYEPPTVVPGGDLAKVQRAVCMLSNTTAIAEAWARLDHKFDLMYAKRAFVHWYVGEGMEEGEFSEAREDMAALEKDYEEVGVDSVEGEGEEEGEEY

For the compound `COc1ccc(-c2cc(=O)c3cc(OC)c(OC)c(OC)c3o2)cc1F`, the IC50 with K562 [1] is 0.59 µM; at Tubulin alpha chain, greater than 50 µM.

`COc1ccc(/C=C2\Oc3cc(OC)c(OC)c(OC)c3C2=O)cc1F`: the IC50 in the assay on K562 [1] and against Tubulin alpha chain was greater than 50 µM in each case.

Consider `COc1ccc(/C=C2\Oc3c(cc(OC)c(OC)c3OC)C2=O)cc1O`, for which the IC50 on Tubulin worked out at 60 µM; with K562 [1], 0.05 µM; at Tubulin alpha chain, 22 µM. The Activity in the assay on K562 [2] is listed as 69; in the assay on K562 [3], 14; with K562 [4] it was 17.

As for `COc1ccc(-c2cc(=O)c3c(OC)c(OC)c(OC)cc3o2)cc1`, the midpoint of inhibition with K562 [1], the IC50, lay at 42 µM. This lies in the double-digit micromolar range.

On to `COc1ccc(-c2cc(=O)c3cc(OC)c(OC)c(OC)c3o2)cc1O`, for which the half-inhibitory concentration (IC50) on Tubulin turned out to be 40 µM; with K562 [1], 0.04 µM; against Tubulin alpha chain, 25 µM. Further, the results for the Activity with K562 [2], with K562 [3] and in the assay on K562 [4] were 38, 11 and 52, respectively.

Consider `COc1cc2c(c(OC)c1OC)O/C(=C\c1ccc(O)c(O)c1)C2=O`, for which the Activity with K562 [2] is recorded as 39; in the assay on K562 [3], 16; with K562 [4], 45. Also, the IC50 in the assay with K562 [1] was 9.7 µM; at Tubulin alpha chain, greater than 50 µM.

For `COc1ccc(/C=C(\C)C(=O)c2cc(OC)c(OC)c(OC)c2)cc1O`, the Activity with K562 [2] was 83; in the assay on K562 [3], 7; in the assay with K562 [4] it was 10. The IC50 is 0.0002 µM with K562 [1] and 0.5 µM against Tubulin alpha chain.

Take `COc1ccc(-c2cc(=O)c3c(OC)c(OC)c(OC)cc3o2)cc1O`: the values for the IC50 with K562 [1] and against Tubulin alpha chain were 22 µM and greater than 50 µM, respectively.

For the compound `COc1ccc(/C=C2\Oc3cc(OC)c(OC)c(OC)c3C2=O)cc1`, the IC50 in the assay on K562 [1] was greater than 50 µM.

Turning to `COc1cc2c(c(OC)c1OC)C(=O)/C(=C/c1ccc(O)c(O)c1)O2`, the Activity in the assay on K562 [2] stood at 25; with K562 [3] it was 18; in the assay with K562 [4] it was 57. Also, the IC50 in the assay with K562 [1] was 12 µM; against Tubulin alpha chain it was greater than 50 µM.

In the assay on K562 [1], `COc1ccc(/C=C2\Oc3c(cc(OC)c(OC)c3OC)C2=O)cc1` showed an IC50 of 0.15 µM.

As to `COc1cc2c(c(OC)c1OC)C(=O)/C(=C/c1cc(F)c(OC)c(F)c1)O2`, the IC50 in the assay on K562 [1] is greater than 50 µM.

As to `COc1ccc(-c2cc(=O)c3cc(OC)c(OC)c(OC)c3o2)cc1`, 0.83 µM corresponded to half-maximal inhibition with K562 [1] (IC50).

As to `COc1ccc(/C=C2\Oc3cc(OC)c(OC)c(OC)c3C2=O)cc1O`, the figures for the IC50 with K562 [1] and against Tubulin alpha chain were 18 µM and greater than 50 µM, respectively.

With `COc1cc2c(c(OC)c1OC)O/C(=C\c1cc(F)c(OC)c(F)c1)C2=O`, in the assay on K562 [1], the IC50 turned out to be 0.15 µM.

With `COc1ccc(/C=C2\Oc3c(cc(OC)c(OC)c3OC)C2=O)cc1F`, the Activity is given as 77 in the assay with K562 [2], 11 in the assay with K562 [3] and 12 in the assay on K562 [4]. Further, the IC50 in the assay on K562 [1] is 0.11 µM; against Tubulin alpha chain it was greater than 50 µM.

As to `COc1ccc(-c2cc(=O)c3c(OC)c(OC)c(OC)cc3o2)cc1F`, the IC50 in the assay with K562 [1] and at Tubulin alpha chain was greater than 50 µM throughout.
